Assay results from ChEMBL document CHEMBL4145560, “Conformationally Constrained Cinnolinone Nucleoside Analogues as Siderophore Biosynthesis Inhibitors for Tuberculosis” (ACS Med Chem Lett, 2018).
Active and inactive are the calls of the source. The rule behind the calls is not given here.

Columns and labels:
[1] = target: T1, Salicyl-AMP ligase / salicyl-S-ArCP synthetase (Mycobacterium tuberculosis, UniProt P71716); test: Inhibition of Mycobacterium tuberculosis recombinant salicylate ligase MbtA expressed in Escherichia coli using salicylic acid as substrate after 20 mins by [32P]PPi-ATP exchange based scintillation counting analysis; details: read-out: Ki(app)
T1 sequence (P71716 whole entry): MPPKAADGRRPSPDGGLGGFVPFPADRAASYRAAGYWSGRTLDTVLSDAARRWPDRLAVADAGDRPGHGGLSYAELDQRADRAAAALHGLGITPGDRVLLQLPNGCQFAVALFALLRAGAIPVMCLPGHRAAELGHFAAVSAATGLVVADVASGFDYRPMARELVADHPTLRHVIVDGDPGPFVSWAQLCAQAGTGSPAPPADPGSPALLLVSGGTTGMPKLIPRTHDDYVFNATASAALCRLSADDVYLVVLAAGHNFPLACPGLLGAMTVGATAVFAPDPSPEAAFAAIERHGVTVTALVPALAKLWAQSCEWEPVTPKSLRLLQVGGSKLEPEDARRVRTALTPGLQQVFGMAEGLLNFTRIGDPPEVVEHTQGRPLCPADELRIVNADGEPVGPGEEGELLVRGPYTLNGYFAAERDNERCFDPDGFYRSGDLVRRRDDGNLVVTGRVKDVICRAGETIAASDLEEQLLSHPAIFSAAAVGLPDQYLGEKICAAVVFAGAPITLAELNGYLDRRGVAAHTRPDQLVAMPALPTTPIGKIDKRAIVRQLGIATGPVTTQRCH
Method in brief: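 Recombinant MbtA (7 nM) in a [32P]PPi-ATP exchange assay under initial-velocity conditions at pH 8.0. Substrates were 10 mM ATP, 250 μM salicylic acid and 1 mM PPi. Concentration–response data were fitted to the Morrison tight-binding equation to give apparent Ki.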

[2] = Cytotoxicity against human HepG2 cells assessed as reduction in cell viability; format: cell-based
Method in brief: (§1)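 Viability of mammalian Vero and HepG2 cell lines tested up to a highest concentration of 200 μM.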

[3] = Cytotoxicity against African green monkey Vero cells assessed as reduction in cell viability; format: cell-based; details: chlorocebus sabaeus; method in brief: as §1
[4] = test system: Mycobacterium tuberculosis; test: Antimycobacterial activity against Mycobacterium tuberculosis H37Rv in glycerol alanine salts medium without ferric ammonium citrate at pH 6.6 after 10 to 14 days by broth microdilution method; format: functional
Method in brief: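 M. tuberculosis H37Rv grown in glycerol-alanine-salts medium at pH 6.6, with no ferric ammonium citrate or other added iron. MIC taken as the concentration inhibiting 99% of growth.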

[5] = test system: Mycobacterium tuberculosis; test: Antimycobacterial activity against Mycobacterium tuberculosis H37Rv in glycerol alanine salts medium without ferric ammonium citrate at pH 6.6 after 10 to 14 days in presence of 0.2 to 3.1 uM salicylate by broth microdilution method; format: functional, organism-based
Method in brief: (§2)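 MIC against M. tuberculosis in iron-deficient GAST medium supplemented with salicylate at 0, 0.2, 0.78, 3.1 or 12.5 μM. Salicylate was added to the growth medium to test antagonism of whole-cell activity.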

[6] = test system: Mycobacterium tuberculosis; test: Antimycobacterial activity against Mycobacterium tuberculosis H37Rv in glycerol alanine salts medium without ferric ammonium citrate at pH 6.6 after 10 to 14 days in presence of 12.5 uM salicylate by broth microdilution method; format: functional; method in brief: as §2
[7] = Oral bioavailability in Sprague-Dawley rat at 25 mg/kg administered as single dose via gavage by LC-MS/MS method; format: ADME, organism-based; details: in vivo
Method in brief: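 Oral bioavailability (F) in female Sprague–Dawley rats (n = 3), calculated by comparing AUC0–8h after a single 25 mg/kg p.o. dose with AUC0–8h after a 2.5 mg/kg i.v. dose. Plasma levels measured by LC–MS/MS.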

[8] = Clearance in Sprague-Dawley rat at 2.5 mg/kg, iv administered as single dose via bolus injection by LC-MS/MS method; format: ADME, organism-based; details: in vivo
Method in brief: (§3)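 Female Sprague–Dawley rats (n = 3), single i.v. dose 2.5 mg/kg. Plasma concentrations at several time points by LC–MS/MS. AUC taken over 0–8 h. Clearance, volume of distribution and half-life derived from the i.v. curve, with elimination monoexponential. Reported as mean ± SD.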

[9] = AUC (0 to 8 hrs) in Sprague-Dawley rat at 2.5 mg/kg, iv administered as single dose via bolus injection by LC-MS/MS method; format: ADME, organism-based; parameters: time < 8 hr, dose 2.5 mg/kg, route intravenous; details: in vivo; method in brief: as §3
[10] = AUC (0 to 8 hrs) in Sprague-Dawley rat at 25 mg/kg, po administered as single dose via gavage by LC-MS/MS method; format: ADME, organism-based; parameters: time < 8 hr, dose 25 mg/kg, route oral; details: in vivo
Method in brief: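 Female Sprague–Dawley rats (n = 3), single oral dose 25 mg/kg. Plasma levels at time points measured by LC–MS/MS. AUC over 0–8 h, reported as mean ± SD.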

[11] = Volume of distribution at steady state in Sprague-Dawley rat at 2.5 mg/kg, iv administered as single dose via bolus injection by LC-MS/MS method; format: ADME, organism-based; details: in vivo, read-out: Vdss; method in brief: as §3
[12] = Elimination half life in Sprague-Dawley rat at 2.5 mg/kg, iv administered as single dose via bolus injection by LC-MS/MS method; format: ADME, organism-based; details: in vivo, read-out: beta t1/2; method in brief: as §3
[13] = target: T2, Salicyl-AMP ligase / salicyl-S-ArCP synthetase (Mycobacterium tuberculosis) (UniProt P71716); test: Inhibition of salicylate ligase MbtA in Mycobacterium tuberculosis H37Rv in iron-free GAST medium assessed as reduction in cell-wall associated lipophilic mycobactin-T production at pH 7.4 at 5 times MIC after 27 hrs by LC-MS/MS method relative to control
T2 sequence (whole entry): T1 sequence (P71716 whole entry)
Method in brief: (§4)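 M. tuberculosis grown in iron-deficient GAST medium from an initial OD650 of 0.2, with or without inhibitor at 5 × MIC, for 27 and 70 h. Mycobactin-T (cell-wall associated) and carboxymycobactin (secreted plus cell-wall associated) quantified by LC–MS/MS in MRM mode against synthetic standards. Values normalized to cell density.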

[14] = target: T2, Salicyl-AMP ligase / salicyl-S-ArCP synthetase (Mycobacterium tuberculosis); test: Inhibition of salicylate ligase MbtA in Mycobacterium tuberculosis H37Rv in iron-free GAST medium assessed as reduction in water-soluble carboxymycobactin production at pH 7.4 at 5 times MIC after 27 to 70 hrs by LC-MS/MS method relative to control; method in brief: as §4
[15] = target: T2, Salicyl-AMP ligase / salicyl-S-ArCP synthetase (Mycobacterium tuberculosis); test: Inhibition of salicylate ligase MbtA in Mycobacterium tuberculosis H37Rv in iron-free GAST medium assessed as reduction in cell-wall associated lipophilic mycobactin-T production at pH 7.4 at 5 times MIC after 70 hrs by LC-MS/MS method relative to control; method in brief: as §4
[16] = test system: Mycobacterium tuberculosis; test: Antimycobacterial activity against wild type Mycobacterium tuberculosis in iron-free GAST medium at 0.04 to 10 uM after 8 days by two fold serial dilution method; format: functional, organism-based

Structure (SMILES) | Ki [1] | CC50 [2] | CC50 [3] | MIC99 [4] | Activity [5] | MIC [6] | bioavailability [7] | clearance [8] | AUC(0-t) at 8 h [9] | AUC(0-t) at 8 h [10] | Vd [11] | half-life [12] | fold change (FC) [13] | fold change (FC) [14] | fold change (FC) [15] | Activity [16]
Nc1ncnc2c1ncn2[C@@H]1O[C@H](CNS(=O)(=O)c2c[nH]c3ccccc3c2=O)[C@@H](O)[C@H]1O | 0.12 µM | > 200 µM | > 200 µM | > 50 µM |  |  |  |  |  |  |  |  |  |  |  | 
Nc1ncnc2c1ncn2[C@@H]1O[C@H](CNS(=O)(=O)c2n[nH]c3ccc(F)cc3c2=O)[C@@H](O)[C@H]1O | 0.0209 µM | > 200 µM | > 200 µM | 4.7 µM | inactive | ≥ 50 µM |  |  |  |  |  |  |  |  |  | 
Nc1ncnc2c1ncn2[C@@H]1O[C@H](CNS(=O)(=O)c2noc3ccccc3c2=O)[C@@H](O)[C@H]1O | > 50 µM | > 200 µM | > 200 µM | > 50 µM |  |  |  |  |  |  |  |  |  |  |  | 
Nc1ncnc2c1ncn2[C@@H]1O[C@H](CNS(=O)(=O)c2n[nH]c3ccccc3c2=O)[C@@H](O)[C@H]1O | 0.0144 µM | > 200 µM | > 200 µM | 4.7 µM | inactive | ≥ 50 µM |  |  |  |  |  |  |  |  |  | 
Nc1ncnc2c1ncn2[C@@H]1O[C@H](CNS(=O)(=O)c2n[nH]c3cc(F)c(F)cc3c2=O)[C@@H](O)[C@H]1O | 0.014 µM | > 200 µM | > 200 µM | 3.1 µM | inactive | ≥ 50 µM |  |  |  |  |  |  |  |  |  | 
CCN(CC)CC.Nc1ncnc2c1ncn2[C@@H]1O[C@H](CNS(=O)(=O)c2n[nH]c3cc(F)ccc3c2=O)[C@@H](O)[C@H]1O | 0.0116 µM | > 200 µM | > 200 µM | 2.3 µM | inactive | ≥ 50 µM | 2.1% | 8.9 mL/min/kg | 4630 ng·h/mL | 967 ng·h/mL | 0.57 L/kg | 40 min | > 2 | 1.5 | 5 | 
Nc1ncnc2c1ncn2[C@@H]1O[C@H](COS(=O)(=O)NC(=O)c2ccccc2O)[C@@H](O)[C@H]1O |  |  |  |  |  | ≥ 50 µM | < 1% | 4.9 mL/min/kg | 8650 ng·h/mL | 1100 ng·h/mL | 0.079 L/kg | 11 min |  |  |  | Active
